This is a sample that favours compounds with a hit; in the whole collection about 1.5% have one here.
APJ antag = antagonists of human APJ apelin receptor | 330,000 compounds, 0.32% hits | CHO-K1 APJ beta-arrestin complementation, luminescence | inhibition, % at 20 µM | P35414;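 active = inhibition above about 40% at 20 µM, limit read from the data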;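 note: cells challenged with 10 nM apelin-13 agonist together with compound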
CXCR6 block = blocks human CXCR6 beta-arrestin recruitment. AID 602244. CHO-K1 PathHunter CXCR6 beta-arrestin, luminescence. 360,000 compounds, 0.36% hits. inhibition, % at 20 µM; in the data active = inhibition above about 34%, passing the limit was not always enough;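 note: antagonist mode with CXCL16 agonist at 10 nM final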
APJ agonist = APJ receptor agonism; CHO-K1 APJ PathHunter beta-arrestin, luminescence; 0% DMSO wells, 100% apelin; activation, % at 20 µM; 330,000 compounds, 0.11% hits; AID 2520;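 active = activation more than six SD over the plate average, tested at 20 µM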
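Test system: CHO-K1 APJ beta-arrestin complementation cell line. Amount: cell density 1000 per well. Controls: DMSO negative, 10 nM Apelin-13 positive. Signal: luminescent beta-gal fragment complementation, chemiluminescent substrate. Read-out basis: agonist-driven arrestin binding to APJ. Timing: compound stimulation 90 min at 25 °C, detection 60 min.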
CCR6 antagonist = antagonists of human CCR6 receptor. 340,000 compounds, 0.49% hits. CHO-K1 CCR6 PathHunter beta-arrestin, luminescence, CCL20-stimulated. AID 493098. inhibition, % at 20 µM. P51684;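 active = compounds whose inhibition of the agonist-driven luminescence signal at 20 µM reaches about 50%, limit read from the data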;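 note: cells stimulated with CCL20 at 14 nM final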
Target sequence (P51684 whole entry, looked up): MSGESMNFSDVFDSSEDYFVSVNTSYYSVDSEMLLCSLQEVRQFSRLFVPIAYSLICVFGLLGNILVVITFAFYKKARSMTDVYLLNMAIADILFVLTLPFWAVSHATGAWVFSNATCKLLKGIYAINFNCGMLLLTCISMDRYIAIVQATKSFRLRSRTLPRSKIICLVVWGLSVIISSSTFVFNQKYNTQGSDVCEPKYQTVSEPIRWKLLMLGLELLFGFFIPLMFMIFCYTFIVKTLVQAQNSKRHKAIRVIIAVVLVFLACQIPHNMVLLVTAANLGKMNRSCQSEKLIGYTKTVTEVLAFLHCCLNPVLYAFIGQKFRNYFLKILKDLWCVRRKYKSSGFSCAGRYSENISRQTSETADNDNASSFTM
EBI2 antag = antagonists of human EBI2 receptor. AID 651636. inhibition, % at 5 µM. 360,000 compounds, 0.81% hits. EBI2 beta-arrestin recruitment, luminescence, 7a,25-OHC stimulated; in the data active = inhibition above about 38%;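 note: enzyme fragment complementation signal reports receptor beta-arrestin coupling in cells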
Target sequence (P32249 whole entry, looked up, the tested form may be a part): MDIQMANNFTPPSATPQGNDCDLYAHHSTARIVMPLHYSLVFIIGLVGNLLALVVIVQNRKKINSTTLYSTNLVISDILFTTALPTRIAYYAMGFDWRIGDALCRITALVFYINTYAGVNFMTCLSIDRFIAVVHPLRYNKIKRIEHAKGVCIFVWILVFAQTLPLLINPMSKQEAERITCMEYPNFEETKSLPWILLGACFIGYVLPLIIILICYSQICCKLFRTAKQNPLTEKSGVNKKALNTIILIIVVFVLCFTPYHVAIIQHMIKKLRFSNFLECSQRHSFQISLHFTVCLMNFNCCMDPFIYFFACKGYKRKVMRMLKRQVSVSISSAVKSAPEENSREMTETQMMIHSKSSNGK
CXCR6 antag conf = confirmation of human CXCR6 receptor antagonists | shares compounds with CXCR6 block | CHO-K1 CXCR6 PathHunter beta-arrestin, luminescence | inhibition, % at 20 µM | 700 compounds, 65% hits | AID 602409;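 active = mean inhibition over four retests above 40%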;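 note: receptor stimulated with 10 nM CXCL16 agonist; beta-galactosidase fragment complementation upon beta-arrestin recruitment to receptor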
Of the large screens only hits and unclear results are named; the others gave an inactive call (follow-up assays come after a bar, where shown).

CCCCOc1ccc(C(=O)NNC(=S)NC(=O)CC)cc1	CXCR6 block 57, CCR6 antagonist 68 (no result: APJ antag, APJ agonist) | CXCR6 antag conf 67
COc1cc(/C=C2/SC(=S)N(Cc3ccccc3)C2=O)cc(Cl)c1O	none (no result: APJ antag, APJ agonist)
O=C(Cc1ccccc1)N1CCC(c2nc3ccccc3[nH]2)CC1	CXCR6 block 40 | CXCR6 antag conf inactive
O=C(c1cccnc1)N1CCN(C/C=C/c2ccccc2)CC1	none
CC(C)[C@H](NC(=O)OC(C)(C)C)c1nnc(S(=O)(=O)Cc2c(F)cccc2Cl)o1	CXCR6 block 63, CCR6 antagonist 63 | CXCR6 antag conf 61
O=C1C=CC(=O)N1CCCCCCCCCCN1C(=O)C=CC1=O	CXCR6 block 86.7, CCR6 antagonist 110.5 (no result: APJ antag, APJ agonist) | CXCR6 antag conf 50.6
Cc1ccc(S(=O)(=O)N2C[C@H]3C(=O)C[C@@H](c4ccc(Cl)cc4)N(S(=O)(=O)c4ccc(C)cc4)[C@H]3C[C@H]2c2cccc3ccccc23)cc1	none (no result: APJ antag, APJ agonist, CCR6 antagonist)
CCOc1ccc(CN2CCN(Cc3cn(CC)nc3C)CC2CCO)cc1 (stereo not given)	CXCR6 block 47.4 | CXCR6 antag conf inactive
O=C(NCc1cccnc1)/C(=C\c1ccc(-c2cccc(Cl)c2)o1)S(=O)(=O)c1ccccc1	CXCR6 block 33.4, EBI2 antag 42.5 (no result: APJ antag, APJ agonist) | CXCR6 antag conf 40.6
C=CC[C@H](CC(=O)N(CCO)Cc1ccccc1)C(=O)NC[C@H](OC(=O)[C@@H](CC=C)CC(=O)OC(C)(C)C)c1ccccc1	CXCR6 block 50.7 | CXCR6 antag conf inactive
c1ccc(C2=NN(c3ccccc3)CC2)cc1	none
O=C(NCCN1CCOCC1)c1ccc(Cl)c(Cl)c1	none
Cc1cccc(CS(=O)(=O)c2ncc(Cl)c(C(=O)NCc3ccc4c(c3)OCO4)n2)c1	CXCR6 block 57 | CXCR6 antag conf 44
Cc1nnc(NC(=O)c2cc(-c3ccncc3)nc3c(C)cccc23)s1	CXCR6 block 45 | CXCR6 antag conf inactive
CCNc1nc(NC(C)CC)nc(ON=C(C)C)n1 (stereo not given)	none
NN=C1c2ccccc2C(=O)C1C(=O)C(c1ccccc1)c1ccccc1 (stereo not given)	CXCR6 block 40.2, CCR6 antagonist 63.4 (no result: APJ antag, APJ agonist) | CXCR6 antag conf inactive
CC(C)N1C(=O)S/C(=C\c2ccc(-c3ccc(Cl)c(C(=O)O)c3)o2)C1=O	none
Cc1nc(N)nc(N)c1-c1ccc([N+](=O)[O-])cc1	none (no result: APJ antag, APJ agonist)
Cc1cccc(S(=O)(=O)NC(=O)C2(C)CCN2C(=O)c2ccccc2)c1 (stereo not given)	none (no result: APJ antag, APJ agonist, CCR6 antagonist)
O=C1OCCN1C(=O)[C@H]1[C@H](c2ccc(Cl)cc2)C(c2ccc(F)cc2)=NN1c1ccc(Br)cc1	CXCR6 block 37.8 (no result: APJ antag, APJ agonist) | CXCR6 antag conf inactive
CCc1ccc(NC(=O)c2nc(S(=O)(=O)Cc3ccccc3)ncc2Cl)cc1	CXCR6 block 82 (no result: CCR6 antagonist) | CXCR6 antag conf 80
COC(=O)c1ccc(NC(=O)c2nc(S(=O)(=O)Cc3cccc(C)c3)ncc2Cl)cc1	CXCR6 block 66, CCR6 antagonist 67, EBI2 antag 47 | CXCR6 antag conf 61
C=C1C(=O)OC2C1CCC(C)=C1C(=O)C3OC3(C)C12 (stereo not given)	CXCR6 block 47, EBI2 antag 52 (no result: APJ antag, APJ agonist) | CXCR6 antag conf 59
CCCOc1ccc(C(=O)NNC(=S)NC(=O)c2cccs2)cc1	CXCR6 block 53, CCR6 antagonist 64 | CXCR6 antag conf inactive
O=[N+]([O-])c1ccc(C2CCCC/C2=N/O)c([N+](=O)[O-])c1 (stereo not given)	none
O=C(Cc1ccc(NC(=O)C2CCCN(C(=O)C3CCCCC3)C2)cc1)Nc1cccc(C(=O)N2CCCC2)c1 (stereo not given)	CXCR6 block 91 (no result: APJ antag, APJ agonist) | CXCR6 antag conf inactive
N#CC(C#N)=C1C=CC=CN1/C(=C\c1ccccc1Cl)C(=O)c1ccccc1	CXCR6 block 92.8, CCR6 antagonist 116.2 (no result: APJ antag, APJ agonist) | CXCR6 antag conf 82.5
O=C(NCC(c1ccco1)N1CCN(c2ccccc2F)CC1)c1cccs1 (stereo not given)	none
Cc1ccc(C(=O)c2cc([N+](=O)[O-])ccc2N2CCN(C)CC2)cc1	CXCR6 block 58.6 | CXCR6 antag conf inactive
O/N=C1/CCCCC1c1ccccn1 (stereo not given)	CXCR6 block 57 | CXCR6 antag conf inactive
CC1CCN(c2ccc3nnc(CCC(=O)NC(C)C)n3n2)CC1	none
Cc1cccc[n+]1CC(=O)/C=C1\N(C)c2ccccc2C1(C)C	none
Cc1ccc(S(=O)(=O)N2CC3(O)CN(C(=O)OC(C)C)N(C(=O)OC(C)C)CC3(OC(=O)Nc3cccs3)C2)cc1 (stereo not given)	none (no result: APJ antag, APJ agonist, CCR6 antagonist)
CC1CC(=O)N(CC(=O)Nc2ccc(Br)cc2)c2ccccc2S1(=O)=O (stereo not given)	none
CCOC(=O)c1cc([N+](=O)[O-])c([N+](=O)[O-])cc1NC(C)=O	CXCR6 block 67.4 (no result: APJ antag, APJ agonist, CCR6 antagonist) | CXCR6 antag conf 63.9
Cc1cc2nc(N3C(=O)CNC3=S)sc2cc1C	CXCR6 block 50.0 (no result: CCR6 antagonist) | CXCR6 antag conf 61.3
O=C(Nc1ccc(Oc2ccccc2)cc1)c1csc([C@@H]2O[C@H](CO)[C@H](O)[C@H](O)[C@H]2O)n1	CXCR6 block 47.8 (no result: APJ antag, APJ agonist, CCR6 antagonist) | CXCR6 antag conf 51.6
CC[C@@H](C)[C@H](NC(=O)OC(C)(C)C)c1nnc(S(=O)(=O)Cc2cc(C)ccc2C)o1	none
COc1cc(C(=O)NNC(=S)NC(=O)c2ccccc2C)cc(OC)c1OC	none
Nc1ccc(-c2nc3ccccc3o2)cc1	none
Nc1ccc2c(c1)C(=O)c1ccccc1-2	none
Oc1ccc(C[C@@H]2CNCCN2CCc2cccc(F)c2)cc1	none
COc1ccc(N2C(=O)CSC2c2ccccc2)cc1 (stereo not given)	none
CN1CCN(c2ccc([N+](=O)[O-])cc2C(=O)c2ccc(Br)cc2)CC1	none
O=C(C1=C[C@H](c2csc3ccccc23)C[C@H](OCc2ccc(CO)cc2)O1)N1CCN(Cc2ccccc2)CC1	none
CC(OC(=O)c1nc(-c2ccccc2)n(-c2ccccc2)n1)C(=O)Nc1cc(Cl)cc(Cl)c1 (stereo not given)	CXCR6 block 47.1 | CXCR6 antag conf inactive
COc1cc(C(=O)NC2CC3CCCC(C2)N3CC(=O)Nc2ccccc2)cc(OC)c1OC (stereo not given)	CXCR6 block 62 | CXCR6 antag conf 69
c1csc(CNc2nc(NCC3CCCCC3)c3sccc3n2)c1	none (no result: APJ antag, APJ agonist, CCR6 antagonist)
N#CC1(NC(=O)COC(=O)C2CCN(S(=O)(=O)c3ccc4c(c3)OCCO4)CC2)CCCCC1	none (no result: APJ antag, APJ agonist)
CCOc1ccc(N(CC(=O)N/N=C/c2ccccn2)S(=O)(=O)c2ccc(Cl)cc2)cc1	CXCR6 block 40.3 | CXCR6 antag conf 41.1
COCCNC(=O)C1(C)CCCN(C(=O)c2ccc(OC)c(OC)c2)C1 (stereo not given)	none (no result: APJ antag, APJ agonist, CCR6 antagonist)
CCOC(=O)c1ccc(NC(=O)c2nc(S(=O)(=O)Cc3ccccc3)ncc2Cl)cc1	CXCR6 block 70, CCR6 antagonist 89, EBI2 antag 42 | CXCR6 antag conf 73
Cc1cc(OC(=O)Cc2cccc3ccccc23)c([N+](=O)[O-])c(=O)[nH]1	CXCR6 block 39 | CXCR6 antag conf inactive
Cc1cccc(N=Cc2cc(Br)cc(Cl)c2O)c1	CXCR6 block 53.9 | CXCR6 antag conf inactive

Assay outcomes from PubChem.
